# Data reported in ChEMBL document CHEMBL2321866 (J Med Chem, 2013).
# The source made the active and inactive calls. The rule behind the calls is not given here.
# Assays:
# Cannabinoid receptor 2 [1] = target: T1, Cannabinoid receptor 2 (Homo sapiens, UniProt P34972); assay: Displacement of [3H]CP-55,940 from CB2 receptor (unknown origin) after 1 hr by scintillation counting analysis
# Homo sapiens = species: Homo sapiens; assay: Selectivity index, ratio of Ki for CB1 receptor (unknown origin) to Ki for CB2 receptor (unknown origin)
# Cannabinoid receptor 1 = Cannabinoid receptor 1 (Homo sapiens, UniProt P21554)
# Cannabinoid receptor 2 [2] = target: T1, Cannabinoid receptor 2; assay: Inverse agonist activity at human CB2 receptor expressed in CHO cells assessed as increase in forskolin-induced cAMP production after 45 mins in presence of phosphodiesterase inhibitor RO20-1724; assay type: functional, cell-based
# RAW264.7 [3] = assay: Inhibition of RANKL-induced osteoclastogenesis in mouse RAW264.7 cells at 10 uM after 5 days by TRAP assay relative to control; assay type: functional; conditions: RAW264.7, 120 h
# Summary of the method: (§1)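 RAW 264.7 murine monocytic cells were seeded at 3 × 10^3 per well and cultured 24 h in αMEM with 10% FBS. Medium was then replaced with the same medium containing RANKL (15 ng/mL) plus test compound. […] Mean of three experiments, each in triplicate.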
# RAW264.7 [4] = assay: Cytotoxicity against mouse RAW264.7 cells assessed as cell viability at […] after 3 days by MTT assay; assay type: cell-based; conditions: raw264.7, 72 h
# RAW264.7 [5] = assay: Inhibition of RANKL-induced osteoclastogenesis in mouse RAW264.7 cells after 5 days by TRAP assay; assay type: functional, cell-based
# Summary of the method: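 RAW 264.7 cells, 3×10^3 per well, grown 24 h in αMEM/10% FBS, then switched to medium with RANKL (15 ng/mL) plus compound (0.1–10 µM). After 5 days cells fixed and TRAP-stained; TRAP+ cells with more than three nuclei scored as osteoclasts. Mean of three experiments in triplicate.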
# RAW264.7 [6] = assay: Cytotoxicity against mouse RAW264.7 cells assessed as cell viability at 5 uM after 3 days by MTT assay; assay type: cell-based; conditions: raw264.7, 72 h
# Summary of the method: (§2)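 Survival measured by MTT and expressed as percent of vehicle control. Mean ± S.E.M. of experiments run in triplicate.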
# RAW264.7 [7] = assay: Inhibition of RANKL-induced osteoclastogenesis in mouse RAW264.7 cells at 0.1 uM after 5 days by TRAP assay relative to control; assay type: functional; conditions: RAW264.7, 120 h; summary of the method: as §1
# RAW264.7 [8] = assay: Inhibition of RANKL-induced osteoclastogenesis in mouse RAW264.7 cells at 1 uM after 5 days by TRAP assay relative to control; assay type: functional; summary of the method: as §1
# RAW264.7 [9] = assay: Cytotoxicity against mouse RAW264.7 cells assessed as cell viability at 5 to 10 uM after 3 days by MTT assay; assay type: cell-based; conditions: raw264.7, 72 h; summary of the method: as §2
# RAW264.7 [10] = assay: Cytotoxicity against mouse RAW264.7 cells assessed as cell viability at 2.5 uM after 3 days by MTT assay relative to vehicle-treated control; assay type: cell-based; conditions: raw264.7, 72 h; summary of the method: as §2
# T1 sequence (P34972 whole entry): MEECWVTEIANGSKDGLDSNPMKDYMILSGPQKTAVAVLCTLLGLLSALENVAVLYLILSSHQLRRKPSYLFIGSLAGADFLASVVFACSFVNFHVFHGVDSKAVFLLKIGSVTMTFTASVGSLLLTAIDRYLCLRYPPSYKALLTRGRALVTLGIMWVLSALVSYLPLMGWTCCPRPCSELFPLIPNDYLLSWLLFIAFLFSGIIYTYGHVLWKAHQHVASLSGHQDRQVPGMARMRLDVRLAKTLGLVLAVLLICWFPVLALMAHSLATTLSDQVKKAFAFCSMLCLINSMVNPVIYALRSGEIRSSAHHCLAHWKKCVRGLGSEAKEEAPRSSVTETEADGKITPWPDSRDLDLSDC
# Cannabinoid receptor 1, sequence (P21554 whole entry): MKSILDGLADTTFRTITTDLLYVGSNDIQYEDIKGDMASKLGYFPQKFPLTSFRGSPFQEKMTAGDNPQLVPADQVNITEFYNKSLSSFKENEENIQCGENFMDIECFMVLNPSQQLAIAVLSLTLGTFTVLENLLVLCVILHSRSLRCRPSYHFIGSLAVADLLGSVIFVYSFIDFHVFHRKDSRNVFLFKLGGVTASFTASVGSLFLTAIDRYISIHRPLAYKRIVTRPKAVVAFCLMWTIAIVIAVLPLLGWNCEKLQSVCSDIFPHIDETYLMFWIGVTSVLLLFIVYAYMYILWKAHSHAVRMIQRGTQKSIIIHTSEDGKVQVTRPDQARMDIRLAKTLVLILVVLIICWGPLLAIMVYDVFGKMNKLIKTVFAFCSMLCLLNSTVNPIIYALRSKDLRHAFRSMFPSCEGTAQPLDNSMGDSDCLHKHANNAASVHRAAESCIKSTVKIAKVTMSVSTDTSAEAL
SMILES,Ki (Cannabinoid receptor 2 [1]; read-out: Ki),Ratio Ki (Homo sapiens),further results
CCN(CC)c1ccc(CN([C@]23C[C@H]4C[C@H](C[C@H](C4)C2)C3)S(=O)(=O)c2ccc(Cl)cc2)cc1,173 nM,11,Ki (Cannabinoid receptor 1): 2.03 µM
CCN(CC)c1ccc(CN([C@]23C[C@H]4C[C@H](C[C@H](C4)C2)C3)S(=O)(=O)c2ccccc2)cc1,84 nM,130,Ki (Cannabinoid receptor 1): 11 µM
CCN(CC)c1ccc(CN(C(=O)Cc2ccccc2)[C@]23C[C@H]4C[C@H](C[C@H](C4)C2)C3)cc1,38 nM,> 333,Ki (Cannabinoid receptor 1): > 20 µM
CCN(CC)c1ccc(CN(c2ccc(Cl)cc2)S(=O)(=O)c2cccc(C)c2)cc1,2.8 nM,,
CCCCCCCN(Cc1ccc(N(CC)CC)cc1)C(=O)Cc1ccc(Cl)cc1,696 nM,,
CCCCCCCN(Cc1ccc(N(CC)CC)cc1)S(=O)(=O)c1cccc(C)c1,2300 nM,,
CCN(CC)c1ccc(CN(C(=O)Cc2ccccc2)c2ccc(C)cc2)cc1,72 nM,> 277,Ki (Cannabinoid receptor 1): > 20 µM
CCCCCCCN(Cc1ccc(N(CC)CC)cc1)S(=O)(=O)Cc1ccccc1,273 nM,,
CCCCCCCN(Cc1ccc(N(CC)CC)cc1)S(=O)(=O)c1ccc(OC(C)C)cc1,> 20000 nM,,
CCCCCCCN(Cc1ccc(N(CC)CC)cc1)S(=O)(=O)CCCC,,,Ki (Cannabinoid receptor 2 [1]; read-out: pKi (converted)): 697 nM
CCCCCCCN(Cc1ccc(N(CC)CC)cc1)S(=O)(=O)c1ccc(Cl)cc1,6740 nM,,
CCN(CC)c1ccc(CN([C@]23C[C@H]4C[C@H](C[C@H](C4)C2)C3)S(=O)(=O)c2ccc(C)cc2)cc1,,,Ki (Cannabinoid receptor 1): > 20 µM
CCN(CC)c1ccc(CN(c2ccc(Cl)cc2)S(=O)(=O)c2ccc(C(C)C)cc2)cc1,222 nM,,
CCN(CC)c1ccc(CN(C(=O)C2CCCCC2)c2ccc(Cl)cc2)cc1,164 nM,121,Ki (Cannabinoid receptor 1): > 20 µM
CCN(CC)c1ccc(CN(c2ccc(C)cc2)S(=O)(=O)c2ccc(F)cc2)cc1,5.6 nM,153,
CCN(CC)c1ccc(CN([C@]23C[C@H]4C[C@H](C[C@H](C4)C2)C3)S(=O)(=O)c2ccc(OC)cc2)cc1,137 nM,,
CCCCCCCN(Cc1ccc(N(CC)CC)cc1)S(=O)(=O)c1ccc(C(C)C)cc1,13000 nM,,
CCN(CC)c1ccc(CN(C(=O)C2CCCCC2)[C@]23C[C@H]4C[C@H](C[C@H](C4)C2)C3)cc1,35 nM,> 571,Ki (Cannabinoid receptor 1): > 20 µM
CCN(CC)c1ccc(CN(C(=O)Cc2ccc(Cl)cc2)[C@]23C[C@H]4C[C@H](C[C@H](C4)C2)C3)cc1,,,Ki (Cannabinoid receptor 1): > 20 µM
CCN(CC)c1ccc(CN(c2ccc(C)cc2)S(=O)(=O)c2ccccc2)cc1,3.4 nM,151,EC50 (Cannabinoid receptor 2 [2]): 609 nM
CCN(CC)c1ccc(CN(C(=O)C2CCCCC2)c2ccc(C)cc2)cc1,222 nM,0.9,
CCN(CC)c1ccc(CN([C@]23C[C@H]4C[C@H](C[C@H](C4)C2)C3)S(=O)(=O)c2ccc(C(C)C)cc2)cc1,457 nM,,
CCCCCCCN(Cc1ccc(N(CC)CC)cc1)C(=O)c1ccc(N(C)C)cc1,1280 nM,,

SMILES,Ki (Cannabinoid receptor 2 [1]; read-out: Ki),Ratio Ki (Homo sapiens),further results
CCN(CC)c1ccc(CN([C@]23C[C@H]4C[C@H](C[C@H](C4)C2)C3)S(=O)(=O)c2cccc(C)c2)cc1,19 nM,,inhibition at 10 µM (RAW264.7 [3]): > 95%; Activity (RAW264.7 [4]): Non-toxic; Ki (Cannabinoid receptor 1): 8.22 µM; inhibition (RAW264.7 [5]): Dose-dependent effect
CCN(CC)c1ccc(CN(C(=O)Cc2ccc(Cl)cc2)c2ccc(Cl)cc2)cc1,136 nM,147,
CCN(CC)c1ccc(CN(c2ccc(C)cc2)S(=O)(=O)c2ccc(Cl)cc2)cc1,3 nM,,
CCN(CC)c1ccc(CN(C(=O)Cc2ccc(Cl)cc2)c2ccc(C)cc2)cc1,107 nM,29,
CCN(CC)c1ccc(CN(c2ccc(Cl)cc2)S(=O)(=O)c2ccc(C)cc2)cc1,37 nM,3.7,
CCN(CC)c1ccc(CN(c2ccc(Cl)cc2)S(=O)(=O)c2ccc(F)cc2)cc1,73 nM,15,
CCN(CC)c1ccc(CN([C@]23C[C@H]4C[C@H](C[C@H](C4)C2)C3)S(=O)(=O)c2ccc(F)cc2)cc1,25 nM,,EC50 (Cannabinoid receptor 2 [2]): 268 nM; Ki (Cannabinoid receptor 1): 4.27 µM
Cc1ccc(S(=O)(=O)N(CCc2ccc(Cl)cc2)S(=O)(=O)c2ccc(C)cc2)cc1,192 nM,26,
CCN(CC)c1ccc(CN(c2ccc(C)cc2)S(=O)(=O)c2ccc(C(C)C)cc2)cc1,4.3 nM,782,
CCN(CC)c1ccc(CN(c2ccc(C)cc2)S(=O)(=O)c2cccc(C)c2)cc1,5.8 nM,37,
CCN(CC)c1ccc(CN(c2ccc(C)cc2)S(=O)(=O)c2ccc(OC)cc2)cc1,0.5 nM,2590,"EC50 (Cannabinoid receptor 2 [2]): 42.7 nM; inhibition at 10 µM (RAW264.7 [3]): 100%; Activity (RAW264.7 [6]): Toxic; inhibition at 0.1 µM (RAW264.7 [7]): 46%; inhibition at 1 µM (RAW264.7 [8]; RAW264.7, 120 h): 97%; Activity (RAW264.7 [9]): Toxic; inhibition (RAW264.7 [5]): Dose-dependent effect; Activity (RAW264.7 [10]): Non-toxic"
CCCCCCCN(Cc1ccc(N(CC)CC)cc1)C(=O)Cc1ccccc1,1310 nM,,
CCN(CC)c1ccc(CN[C@]23C[C@H]4C[C@H](C[C@H](C4)C2)C3)cc1,20000 nM,,
CCCCCCCC(=O)N(Cc1ccc(N(CC)CC)cc1)[C@]12C[C@H]3C[C@H](C[C@H](C3)C1)C2,638 nM,,
CCN(CC)c1ccc(CNc2ccc(Cl)cc2)cc1,6740 nM,,
CCCCCCCC(=O)N(CCCCCCC)Cc1ccc(N(CC)CC)cc1,> 20000 nM,,
CCN(CC)c1ccc(CN(c2ccc(Cl)cc2)S(=O)(=O)c2ccc(Cl)cc2)cc1,36 nM,183,
CCCCCCCN(Cc1ccc(N(CC)CC)cc1)C(=O)C1CCCCC1,212 nM,,
CCN(CC)c1ccc(CN(c2ccc(Cl)cc2)S(=O)(=O)c2ccc(OC)cc2)cc1,14 nM,> 1430,EC50 (Cannabinoid receptor 2 [2]): 16.4 nM; inhibition at 10 µM (RAW264.7 [3]): > 95%; Activity (RAW264.7 [6]): Toxic; Activity (RAW264.7 [4]): Non-toxic; Ki (Cannabinoid receptor 1): > 20 µM; inhibition (RAW264.7 [8]): Active; Activity (RAW264.7 [9]): Toxic; inhibition (RAW264.7 [5]): Dose-dependent effect; Activity (RAW264.7 [10]): Non-toxic
CCCCCCCN(Cc1ccc(N(CC)CC)cc1)S(=O)(=O)c1ccc(F)cc1,1100 nM,,
CCN(CC)c1ccc(CN(c2ccc(C)cc2)S(=O)(=O)c2ccc(C)cc2)cc1,5.4 nM,,
CCCCCCCN(Cc1ccc(N(CC)CC)cc1)S(=O)(=O)c1ccc(OC)cc1,5190 nM,,
